Results reported in ChEMBL document CHEMBL2021847, “Identification of fused-ring alkanoic acids with improved pharmacokinetic profiles that act as G protein-coupled receptor 40/free fatty acid receptor 1 agonists” (J Med Chem, 2012).
Activity calls are given as the source filed them. The calls are words filed in the database; no cut-off is given here.

How the values were obtained:
[1] = target: T1, Free fatty acid receptor 1 (Homo sapiens, UniProt O14842); test: Agonist activity at human […] receptor expressed in CHO cells assessed as increase in intracellular calcium concentration after 90 secs by FLIPR assay in presence of 0.1% BSA; type: functional, cell-based
Summary of the method: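 CHO dhfr cells stably expressing human GPR40/FFA1 (NM_005303) plated and held overnight at 37 °C in 5% CO2. Loaded 60 min at 37 °C with Fluo 4-AM 2.5 μg/mL, probenecid 2.5 mmol/L and 0.1% fatty acid-free BSA. Compounds added over a concentration range, Ca2+ rise followed 90 s. Response scaled between vehicle (0%) and 10 μM γ-linolenic acid (100%).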

[2] = target: Free fatty acid receptor 1 (Rattus norvegicus, UniProt Q8K3T4); test: Displacement of 3-[4-({2',6'-dimethyl-6-[(4-[3H])-phenylmethoxy]biphenyl-3-yl}methoxy)phenyl] propanoic acid from rat GPR40 receptor expressed in CHO cells after 90 mins by scintillation counting in presence of 0.2% BSA; type: cell-based
Summary of the method: (§1)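 Membranes from CHO lines stably expressing human or rat GPR40/FFA1, in Tris-HCl pH 7.5 with EDTA, protease inhibitors, 0.05% CHAPS and 0.2% fatty acid-free BSA. Tritiated ligand at 2 or 6 nmol/L with graded test compound, 90 min at room temperature. Filter harvest, scintillation counting. Nonspecific binding with 10 μmol/L unlabeled ligand. IC50 by nonlinear regression, Ki via Cheng–Prusoff with measured Kd. Averages of n = 2 or 3.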

[3] = target: T1, Free fatty acid receptor 1; test: Displacement of 3-[4-({2',6'-dimethyl-6-[(4-[3H])-phenylmethoxy]biphenyl-3-yl}methoxy)phenyl] propanoic acid from human GPR40 receptor expressed in CHO cells after 90 mins by scintillation counting in presence of 0.2% BSA; type: cell-based; summary of the method: as §1
[4] = Octanol-water partition coefficient, log D of the compound at pH 7.4 by reverse-phase liquid chromatography; type: physicochemical
[5] = target: T1, Free fatty acid receptor 1; test: Agonist activity at human […] receptor expressed in CHO cells assessed as increase in intracellular calcium concentration at 1 uM after 90 secs by FLIPR assay in presence of 0.1% BSA relative to control; type: functional, cell-based
Summary of the method: (§2)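 CHO dhfr cells stably expressing human GPR40/FFA1 (NM_005303) plated, incubated overnight at 37 °C in 5% CO2. Loaded 60 min at 37 °C with Fluo 4-AM (2.5 μg/mL), probenecid (2.5 mmol/L), 0.1% fatty acid-free BSA. Ca2+ rise monitored by FLIPR for 90 s after compound addition. Response expressed as % of 10 μM γ-linolenic acid response, vehicle-corrected.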

[6] = target: T1, Free fatty acid receptor 1; test: Agonist activity at human […] receptor expressed in CHO cells assessed as increase in intracellular calcium concentration at 10 uM after 90 secs by FLIPR assay in presence of 0.1% BSA relative to control; type: functional, cell-based; summary of the method: as §2
[7] = tested on: Rattus norvegicus; test: Antidiabetic activity in Wistar fatty rat assessed as decrease in plasma glucose level at 1 to 10 mg/kg, po administered as single dose 1 hr prior to glucose challenge measured after 120 mins by OGTT; type: functional, organism-based
Summary of the method: (§3)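 Female Wistar fatty rats aged 17−19 weeks, fasted overnight. Dosed orally in 0.5% methylcellulose (vehicle control), then given oral glucose 1 g/kg 1 h later. Tail-vein blood taken pre-dose, at 0, and at 10, 30, 60 and 120 min. Glucose by autoanalyzer, insulin by RIA. Glucose AUC0−120 min and incremental insulin AUC0−120 min calculated. n = 6, one-tailed Williams test versus vehicle.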

[8] = tested on: Rattus norvegicus; test: Antidiabetic activity in Wistar fatty rat assessed as decrease in plasma glucose level at 10 mg/kg, po administered as single dose 4 hrs prior to glucose challenge measured after 120 mins by OGTT; type: functional, organism-based; set-up: dose 10 mg/kg
Summary of the method: (§4)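 Female Wistar fatty rats aged 17−19 weeks, fasted overnight. Given compound orally (10 mg/kg) or vehicle (0.5% methylcellulose), with oral glucose 1 g/kg 4 h later. Tail-vein sampling pre-dose, at 0, and at 10–120 min. Glucose by autoanalyzer, insulin by RIA.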

[9] = tested on: Rattus norvegicus; test: Antidiabetic activity in Wistar fatty rat assessed as increase in plasma insulin level at 1 to 10 mg/kg, po administered as single dose 1 hr prior to glucose challenge measured after 120 mins by OGTT; type: functional, organism-based; summary of the method: as §3
[10] = tested on: Rattus norvegicus; test: Antidiabetic activity in po dosed Wistar fatty rat assessed as increase in plasma insulin level administered as single dose 1 hr prior to glucose challenge measured after 120 mins by OGTT; type: functional; conditions: read-out: MED; summary of the method: as §3
[11] = tested on: Rattus norvegicus; test: Antidiabetic activity in Wistar fatty rat assessed as increase in plasma insulin level at 10 mg/kg, po administered as single dose 4 hrs prior to glucose challenge measured after 120 mins by OGTT; type: functional, organism-based; set-up: dose 10 mg/kg; summary of the method: as §4
[12] = tested on: Rattus norvegicus; test: Antidiabetic activity in po dosed Wistar fatty rat assessed as decrease in plasma glucose level administered as single dose 1 hr prior to glucose challenge measured after 120 mins by OGTT; type: functional; conditions: read-out: MED; summary of the method: as §3

T1 sequence (O14842 whole entry): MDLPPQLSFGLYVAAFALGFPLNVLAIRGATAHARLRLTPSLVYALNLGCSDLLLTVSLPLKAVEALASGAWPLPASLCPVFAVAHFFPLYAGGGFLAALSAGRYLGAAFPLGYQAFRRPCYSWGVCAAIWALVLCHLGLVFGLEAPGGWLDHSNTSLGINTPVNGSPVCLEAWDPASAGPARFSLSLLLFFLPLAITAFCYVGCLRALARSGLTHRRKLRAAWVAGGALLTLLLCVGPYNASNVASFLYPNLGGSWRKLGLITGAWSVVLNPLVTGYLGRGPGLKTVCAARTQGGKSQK
Sequence of Free fatty acid receptor 1 (Rattus norvegicus, UniProt Q8K3T4) (Q8K3T4 whole entry): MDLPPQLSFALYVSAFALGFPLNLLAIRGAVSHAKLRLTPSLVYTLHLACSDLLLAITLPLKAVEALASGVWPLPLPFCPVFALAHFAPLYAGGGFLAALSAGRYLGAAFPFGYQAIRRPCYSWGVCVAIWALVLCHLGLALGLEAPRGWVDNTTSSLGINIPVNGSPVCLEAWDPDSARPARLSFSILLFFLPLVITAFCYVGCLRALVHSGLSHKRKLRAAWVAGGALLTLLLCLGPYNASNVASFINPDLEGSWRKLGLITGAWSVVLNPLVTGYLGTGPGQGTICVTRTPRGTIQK

EC50 [1]	Ki [2]	Ki [3]	chromatographic logD [4]	Compound	also measured
0.029 µM	1.6 µM	0.057 µM	4.15	Cc1ccc(-c2cccc(COc3ccc4c(c3)OCC4CC(=O)O)c2)c(C)c1 (centres undefined)	–
0.069 µM	> 10 µM	1.2 µM	4.12	Cc1cccc(C)c1-c1cccc(COc2ccc3c(c2)CC3CC(=O)O)c1 (centres undefined)	–
0.024 µM	1.6 µM	0.13 µM	3.31	COc1ccc(COc2ccc3c(c2)OCC3CC(=O)O)cc1-c1c(C)cccc1C (centres undefined)	–
0.048 µM	0.11 µM	0.043 µM	3.13	CCOCCOc1cc(C)c(-c2cccc(CNc3ccc4c(c3)OCC4CC(=O)O)c2)c(C)c1 (centres undefined)	–
0.027 µM	–	–	3.88	Cc1cccc(C)c1-c1cccc(COc2ccc3c(c2)OCC3CC(=O)O)c1 (centres undefined)	–
0.021 µM	0.47 µM	0.041 µM	4.33	Cc1ccc2ccccc2c1-c1cccc(COc2ccc3c(c2)OCC3CC(=O)O)c1 (centres undefined)	–
0.033 µM	–	–	4.4	Cc1cccc(C)c1-c1cccc(COc2ccc3c(c2)CCC3CC(=O)O)c1 (centres undefined)	–
0.51 µM	> 10 µM	2.1 µM	4.67	CCOCCOc1cc(C)c(-c2cccc(COc3ccc4c(c3)CCC(CC(=O)O)C4)c2)c(C)c1 (centres undefined)	–
0.18 µM	> 10 µM	0.57 µM	3.97	O=C(O)CC1COc2cc(OCc3cccc(-c4ccc5sccc5c4)c3)ccc21 (centres undefined)	–
4.9 µM	–	–	4.04	Cc1cccc(C)c1-c1cccc(COc2ccc3c(CC(=O)O)coc3c2)c1	–
0.091 µM	0.067 µM	0.39 µM	3.61	CCOCCOc1cc(C)c(-c2cccc(COc3ccc4c(c3)COC4CC(=O)O)c2)c(C)c1 (centres undefined)	–
0.027 µM	–	–	4.7	Cc1cccc(C)c1-c1cccc(COc2ccc3c(c2)CCCC3CC(=O)O)c1 (centres undefined)	–
0.033 µM	0.13 µM	0.036 µM	4.47	Cc1cc(C)c(-c2cccc(COc3ccc4c(c3)OCC4CC(=O)O)c2)c(C)c1 (centres undefined)	–
–	> 10 µM	> 10 µM	3.41	CCOCCOc1cc(C)c(-c2cccc(COc3ccc4c(c3)CC(=O)N4CC(=O)O)c2)c(C)c1	Efficacy [5]: 2%; Efficacy [6]: 59%
0.14 µM	> 10 µM	0.28 µM	4.33	CCOCCOc1cc(C)c(-c2cccc(COc3ccc4c(c3)CCC(C(=O)O)C4)c2)c(C)c1 (centres undefined)	–
0.94 µM	–	–	5.02	Cc1cccc(C)c1-c1cccc(COc2ccc3c(c2)CCCCC3CC(=O)O)c1 (centres undefined)	–
0.01 µM	0.17 µM	0.0069 µM	4.53	Cc1cccc(C)c1-c1cc(COc2ccc3c(c2)OCC3CC(=O)O)ccc1OCc1ccccc1 (centres undefined)	–
0.96 µM	> 10 µM	> 10 µM	4.11	CCOCCOc1cc(C)c(-c2cccc(COc3ccc4c(c3)CC(C(=O)O)C4)c2)c(C)c1 (centres undefined)	–
0.039 µM	> 10 µM	0.29 µM	3.99	O=C(O)CC1COc2cc(OCc3cccc(-c4csc5ccccc45)c3)ccc21 (centres undefined)	–
0.07 µM	–	–	4.05	Cc1cccc(C)c1-c1cccc(COc2ccc3c(c2)OCCC(C(=O)O)C3)c1 (centres undefined)	–
–	0.2 µM	–	3.83	CCOCCOc1cc(C)c(-c2cccc(COc3ccc4c(c3)OCC4CC(=O)O)c2)c(C)c1 (centres undefined)	Activity [7]: Active; Activity [8]: Active; Activity [9]: Active; minimal effective dose [10]: 10 mg/kg; Activity [11]: Active; minimal effective dose [12]: 10 mg/kg
0.028 µM	0.1 µM	0.018 µM	5.03	Cc1cc(OCc2ccccc2)cc(C)c1-c1cccc(COc2ccc3c(c2)OCC3CC(=O)O)c1 (centres undefined)	–
0.57 µM	> 10 µM	> 10 µM	3.88	Cc1cccc(C)c1-c1cccc(COc2ccc3c(n2)CCC3CC(=O)O)c1 (centres undefined)	–
0.084 µM	> 10 µM	0.27 µM	4.39	CCOCCOc1cc(C)c(-c2cccc(COc3ccc4c(c3)CC(CC(=O)O)C4)c2)c(C)c1 (centres undefined)	–
–	> 10 µM	> 10 µM	3.93	Cc1cccc(C)c1-c1cccc(COc2ccc3c(ccn3CC(=O)O)c2)c1	Efficacy [5]: 2%; Efficacy [6]: 101%
